# Data published in paper PMC6675461 (Bioorganic & medicinal chemistry, 2009).
# How the values were obtained:
# [1] = tested on: LNCaP cells; test: SRB antiproliferative assay, LNCaP prostate cancer cells; format: cell-based, human; settings: Homo sapiens, LNCaP, 96 h, read-out: IC50 ± SEM LNCaP
# Summary of the method: (§1)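 Prostate cancer cells were grown in RPMI1640 with 10% FBS at 37 °C, 5% CO2. Cells were fixed with 10% TCA and stained with 0.4% SRB, and absorbance was read at 540 nm. IC50 came from nonlinear regression of % survival versus concentration.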
# [2] = tested on: three melanoma cell lines (B16-F1, A375, WM-164); test: SRB assay, average over melanoma cell lines and selectivity vs fibroblast; format: cell-based, human, mouse; settings: Fibroblast, read-out: Aver. (average IC50 of three melanoma cells IC50s)
# [3] = tested on: A375 cells; test: Melanoma colony-formation assay; format: cell-based, human; settings: 14 days
# Summary of the method: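 A375 cells were plated at colony-forming density (2000 per well) in DMEM with FBS and antibiotic-antimycotic at 37 °C, 5% CO2. Test compound was added at 2, […], with matching DMSO dilution as vehicle control. After 14 days' growth, colonies were stained with 0.1% […] for 30 min, rinsed and counted with an automated colony counter.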
# [4] = tested on: LNCaP cells; test: Flow cytometric cell cycle analysis, LNCaP; format: cell-based, human; settings: tested 1, 5, 10, 20 μM, 48 h
# [5] = tested on: PC-3 cells; test: SRB antiproliferative assay, PC-3 prostate cancer cells; format: cell-based, human; settings: Homo sapiens, PC-3, 96 h, read-out: IC50 ± SEM PC-3
# [6] = tested on: PPC-1 cells; test: SRB antiproliferative assay, PPC-1 prostate cancer cells; format: cell-based, human; settings: Homo sapiens, PPC-1, 96 h, read-out: IC50 ± SEM PPC-1
# Summary of the method: as §1
# [7] = tested on: RH7777 cells; test: SRB assay, RH7777 control cells; format: cell-based; settings: Homo sapiens, RH7777, 96 h, read-out: IC50 ± SEM RH7777
# Summary of the method: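 PC-3 cells were grown in RPMI1640 with 10% FBS, and RH7777 cells in DMEM with 10% FBS, both at 37 °C, 5% CO2. Cells were fixed with 10% TCA, stained with 0.4% SRB and read at 540 nm. IC50 came from nonlinear regression of % survival versus concentration.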
# [8] = tested on: DU 145 cells; test: SRB antiproliferative assay, DU 145 prostate cancer cells; format: cell-based, human; settings: Homo sapiens, DU-145, 96 h, read-out: IC50 ± SEM DU 145
# Summary of the method: as §1
# [9] = target: T1, LPA3 (Homo sapiens, UniProt Q9UBY5); test: FLIPR intracellular calcium mobilization assay, LPA3-transfected Chem-1 cells; format: cell-based
# T1 sequence (Q9UBY5 1-353): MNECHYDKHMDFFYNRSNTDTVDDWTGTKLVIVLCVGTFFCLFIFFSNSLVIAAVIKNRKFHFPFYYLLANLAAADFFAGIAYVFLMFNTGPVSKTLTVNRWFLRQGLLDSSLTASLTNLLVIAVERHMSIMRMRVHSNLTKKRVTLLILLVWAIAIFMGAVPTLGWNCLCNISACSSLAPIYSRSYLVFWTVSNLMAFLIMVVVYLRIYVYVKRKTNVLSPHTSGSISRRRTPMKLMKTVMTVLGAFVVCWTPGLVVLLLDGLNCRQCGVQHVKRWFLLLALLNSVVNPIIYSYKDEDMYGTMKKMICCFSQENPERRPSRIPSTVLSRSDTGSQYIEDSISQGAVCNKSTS
# [10] = tested on: A375 cells; test: Flow cytometric cell cycle analysis, A375; format: cell-based, human; settings: A375, tested 1, 5, 10, 20 μM, 48 h
# [11] = target: LPA5 (Homo sapiens, UniProt Q9H1C0); test: FLIPR intracellular calcium mobilization assay, LPA5-transfected Chem-1 cells; format: cell-based
# [12] = target: LPA1 (Homo sapiens, UniProt Q92633); test: FLIPR intracellular calcium mobilization assay, LPA1-transfected Chem-1 cells; format: cell-based
# [13] = against oleoyl-LPA at EC80, top concentration 10 μM
# [14] = top concentration 10 μM, 15% activation of oleoyl-LPA Emax = agonist
# Sequence of LPA5 (Q9H1C0 whole entry, species assumed): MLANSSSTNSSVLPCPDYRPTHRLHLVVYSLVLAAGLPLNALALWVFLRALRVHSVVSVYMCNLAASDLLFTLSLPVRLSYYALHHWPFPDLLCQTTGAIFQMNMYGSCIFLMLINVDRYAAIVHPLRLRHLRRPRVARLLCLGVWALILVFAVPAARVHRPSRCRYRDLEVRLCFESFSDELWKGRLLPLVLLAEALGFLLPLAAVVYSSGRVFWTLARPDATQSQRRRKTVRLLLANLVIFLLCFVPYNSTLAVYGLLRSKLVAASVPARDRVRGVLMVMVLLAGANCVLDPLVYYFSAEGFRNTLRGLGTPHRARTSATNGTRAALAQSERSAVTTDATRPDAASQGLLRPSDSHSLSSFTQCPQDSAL
# Sequence of LPA1 (Q92633 whole entry, species assumed): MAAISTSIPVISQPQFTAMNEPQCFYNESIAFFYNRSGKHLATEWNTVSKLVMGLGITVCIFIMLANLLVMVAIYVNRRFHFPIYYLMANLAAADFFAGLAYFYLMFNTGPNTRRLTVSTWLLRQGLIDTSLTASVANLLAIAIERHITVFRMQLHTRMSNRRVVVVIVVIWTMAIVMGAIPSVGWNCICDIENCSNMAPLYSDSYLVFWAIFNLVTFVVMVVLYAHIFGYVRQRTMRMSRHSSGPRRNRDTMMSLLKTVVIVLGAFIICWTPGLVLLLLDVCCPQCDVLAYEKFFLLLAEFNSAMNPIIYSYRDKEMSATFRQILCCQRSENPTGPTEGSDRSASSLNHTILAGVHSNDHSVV
compound,measurement,setting,value
"CCCCCCCCCCCCCCCCNC(=O)[C@@H]1CSC(c2cc(OC)c(OC)c(OC)c2)N1 (mixture of isomers) [Compound 3ad, (2RS,4R)-2-(3,4,5-Trimethoxy-phenyl)-thiazolidine-4-carboxylic acid hexadecylamide]",IC50,[1],800 ± 100 nM
same,IC50,[2],1200 nM
same,inhibition of A375 colony formation,[3]; 2 μM,effectively inhibit
same,inhibition of A375 colony formation,[3]; 20 μM,almost completely inhibited
same,inhibition of A375 colony formation,[3]; 100 μM,completely inhibited
same,concentration at which accumulation of cells in sub-G1 phase became apparent,[4],5 µM
same,IC50,[5],1800 ± 100 nM
same,IC50,[6],400 ± 100 nM
same,IC50,[7],7200 ± 100 nM
same,IC50,[8],1700 ± 100 nM
same,"antagonist activity on LPA3, in words",[9]; [13],did not exhibit any dose-dependent antagonist activity
same,"agonist activity on LPA3, in words",[9]; [14],did not exhibit any dose-dependent agonist activity
same,concentration at which accumulation of cells in sub-G1 phase became apparent,[10],5 µM
same,"antagonist activity on LPA5, in words",[11]; [13],did not exhibit any dose-dependent antagonist activity
same,"agonist activity on LPA5, in words",[11]; [14],did not exhibit any dose-dependent agonist activity
same,"antagonist activity on LPA1, in words",[12]; [13],did not exhibit any dose-dependent antagonist activity
same,"agonist activity on LPA1, in words",[12]; [14],did not exhibit any dose-dependent agonist activity
